Measurements: ChEMBL document CHEMBL5113498, “A fragment-based drug discovery strategy applied to the identification of NDM-1 β-lactamase inhibitors” (Eur J Med Chem, 2022)
pKi: −log10 of the molar value.

What was measured:
Bacteria [1] = assay: Inhibition of VIM-2 (unknown origin) using imipenem as substrate at 50 uM by spectrophotometric assay relative to control
Outline: (§1)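 Reporter-substrate spectrophotometric assay in 50 mM HEPES pH 7.5. Imipenem 150 μM (final) hydrolysis followed as absorbance change at 300 nm, with and without 50 μM compound. Compounds dissolved in DMSO (100 mM stock) and diluted in reaction buffer. % inhibition = 100 − 100×(vi/v0). 5 mM EDTA served as inhibition control.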

Bacteria [2] = assay: Inhibition of IMP-1 (unknown origin) using imipenem as substrate at 50 uM by spectrophotometric assay relative to control; outline: as §1
Bacteria [3] = assay: Inhibition of […] (unknown origin) using imipenem as substrate at 50 uM by spectrophotometric assay relative to control; outline: as §1
[4] = Inhibition of […] (unknown origin) using imipenem as substrate by spectrophotometric assay relative to control; design: species or system Bacteria
Outline: (§2)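 Ki from a competitive model. Initial rates of hydrolysis of 150 μM imipenem (reporter substrate) measured spectrophotometrically in 50 mM HEPES pH 7.5 at varying inhibitor concentrations. v0/vi plotted against [I], and Ki = KM/[(KM+[S])·slope]. Assays run in triplicate.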

Escherichia coli [5] = assay: Synergistic antibacterial activity against Escherichia coli SI-004M assessed as meropenem MIC at 32 ug/ml after 24 hrs by two-fold serial dilution method; format: functional; settings: dose 32 µg/ml
Outline: (§3)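 Meropenem MICs against NDM-1-producing clinical isolates, with or without inhibitor fixed at 32 μg/mL, by two-fold serial dilution in Mueller-Hinton broth. Inoculum 5×10^4 CFU/well, CLSI method. Inhibitor added before the antibiotic. Plates incubated 24 h at 35 °C and read visually. Done in triplicate.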

Klebsiella pneumoniae [6] = assay: Synergistic antibacterial activity against Klebsiella pneumoniae SI-518 assessed as meropenem MIC at 32 ug/ml after 24 hrs by two-fold serial dilution method; format: functional; settings: dose 32 µg/ml; outline: as §3
[7] = Inhibition of IMP-1 (unknown origin) using imipenem as substrate by spectrophotometric assay relative to control; design: species or system Bacteria; outline: as §2
Klebsiella pneumoniae [8] = assay: Synergistic antibacterial activity against Klebsiella pneumoniae SI-518 assessed as fold reduction in meropenem MIC at 32 ug/ml after 24 hrs by two-fold serial dilution method; format: functional; settings: dose 32 µg/ml; outline: as §3
Escherichia coli [9] = assay: Synergistic antibacterial activity against Escherichia coli SI-004M assessed as fold reduction in meropenem MIC at 32 ug/ml after 24 hrs by two-fold serial dilution method; format: functional; settings: dose 32 µg/ml; outline: as §3
Escherichia coli [10] = assay: Antibacterial activity against Escherichia coli SI-004M assessed as reduction in microbial growth after 24 hrs by two-fold serial dilution method; format: functional
Outline: (§4)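 NDM-1-producing clinical isolate; meropenem MIC measured without inhibitor and with a fixed 32 μg/mL inhibitor (in each well and in the diluent) over two-fold serial dilutions. Mueller-Hinton broth, 5×10^4 CFU/well inoculum, per CLSI. Incubated 35 °C for 24 h and read visually. Triplicate. Compounds from a DMSO stock diluted in medium.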

Klebsiella pneumoniae [11] = assay: Antibacterial activity against Klebsiella pneumoniae SI-518 assessed as reduction in microbial growth after 24 hrs by two-fold serial dilution method; format: functional; outline: as §4

Oc1cccc2ccc(/C=C/c3ccc4c(c3)OCO4)nc12
inhibition (Bacteria [1]): 26% | inhibition (Bacteria [2]): 79% | inhibition (Bacteria [3]): 93%

O=C1/C(=C/c2ccc(O)c(O)c2)Cc2cc(O)cc(O)c21
inhibition (Bacteria [1]): < 20% | pKi [4]: 5.39 | inhibition (Bacteria [2]): 23% | inhibition (Bacteria [3]): 77%

O=C(/C=C/c1ccc(N2CCCCC2)cc1)c1ccccc1O
inhibition (Bacteria [3]): 35%

Oc1cccc2ccc(CCc3ccc4c(c3)OCO4)nc12
inhibition (Bacteria [1]): 38% | MIC (Escherichia coli [5]): 64 µg/mL | MIC (Klebsiella pneumoniae [6]): 64 µg/mL | pKi [4]: 5.96 | inhibition (Bacteria [2]): 71% | inhibition (Bacteria [3]): 90%

O=C(/C=C/c1ccc(N2CCOCC2)cc1)c1ccccc1O
inhibition (Bacteria [3]): 24%

O=C(/C=C/c1ccc2c(c1)OCO2)c1ccccc1O
inhibition (Bacteria [3]): < 20%

Oc1cccc2ccc(/C=C/c3ccccc3)nc12
pKi [7]: 5.33 | inhibition (Bacteria [1]): 37% | fold change (FC) (Klebsiella pneumoniae [8]): 256 | MIC (Escherichia coli [5]): 1 µg/mL | MIC (Klebsiella pneumoniae [6]): 0.25 µg/mL | fold change (FC) (Escherichia coli [9]): 64 | pKi [4]: 5.66 | inhibition (Bacteria [2]): 84% | inhibition (Bacteria [3]): 95%

C[C@@H](O)[C@H]1C(=O)N2C(C(=O)O)=C(S[C@@H]3CN[C@H](C(=O)N(C)C)C3)[C@H](C)[C@H]12 [MEROPENEM]
MIC (Escherichia coli [10]): 64 µg/mL | MIC (Klebsiella pneumoniae [11]): 64 µg/mL

Oc1cccc2ccc(CCc3ccccc3)nc12
inhibition (Bacteria [1]): 28% | inhibition (Bacteria [2]): 76% | inhibition (Bacteria [3]): 85%

CCCCOc1ccc(/C=C2\Oc3cc(O)cc(O)c3C2=O)c(O)c1
inhibition (Bacteria [3]): 46%

O=C1/C(=C/c2ccc(N3CCCCC3)cc2)Oc2cc(O)cc(O)c21
inhibition (Bacteria [1]): < 20% | pKi [4]: 5.32 | inhibition (Bacteria [2]): < 20% | inhibition (Bacteria [3]): 74%
